What was measured:
A549 = assay: Cytotoxicity against human A549 cells after 72 hrs by MTT assay; assay type: functional, cell-based; details: A549, 72 h
Summary of the method: (§1)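 Cells allowed to attach as monolayers, then exposed to compounds at various concentrations in culture medium for 72 h; controls got deionized water (compound stock solvent). MTT added ([…]) for 3 h, supernatant removed, cells dissolved in DMSO, absorbance at 570 nm. CC50 = concentration reducing MTT signal 50% versus untreated controls.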

CNE = assay: Cytotoxicity against human CNE cells after 72 hrs by MTT assay; assay type: functional, cell-based; summary of the method: as §1
PC-3 = assay: Cytotoxicity against human PC3 cells after 72 hrs by MTT assay; assay type: functional, cell-based; details: PC-3, 72 h; summary of the method: as §1
KB = assay: Cytotoxicity against human KB cells after 72 hrs by MTT assay; assay type: functional, cell-based; summary of the method: as §1
HeLa = assay: Cytotoxicity against human HeLa cells after 72 hrs by MTT assay; assay type: functional, cell-based; summary of the method: as §1
[1] = Cytotoxicity against human Bel7404 cells after 72 hrs by MTT assay; assay type: functional, cell-based; details: BEL-7404, 72 h; summary of the method: as §1
[2] = Inhibition of alpha glucosidase
Summary of the method: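 α-Glucosidase (25 µL at 0.2 U/mL) with p-nitrophenyl-α-D-glucopyranoside (25 µL of 23.2 mM), sample at various concentrations, in 67 mM phosphate buffer pH 6.8. Reaction stopped with 1 M Na2CO3; p-nitrophenol release read at 405 nm. Blanks lacked enzyme; negative control had buffer instead of sample; acarbose as positive control. Percent inhibition from corrected ODs; IC50 calculated from this.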

IC50 [2] | SMILES | IC50 (A549) | IC50 (CNE) | IC50 (PC-3) | IC50 (KB) | IC50 (HeLa) | IC50 [1]
– | COc1ccc(/C=C/COC(=O)/C=C/c2ccc([N+](=O)[O-])cc2)cc1OC | > 100 µg/mL | > 100 µg/mL | 212 µM | 165 µM | > 100 µg/mL | > 100 µg/mL
– | COCOc1ccc(/C=C/C(=O)OC/C=C/c2ccccc2)cc1OCOC | > 100 µg/mL | > 100 µg/mL | > 1000 µM | 202 µM | > 1000 µM | > 100 µg/mL
110 µM | COc1cc(/C=C/COC(=O)/C=C/c2cc(OC)c(OC)c(OC)c2)cc(OC)c1OC | 180 µM | 50 µM | 189 µM | 206 µM | 43 µM | > 100 µg/mL
– | COc1ccc(CCCOC(=O)CCc2ccc(O)cc2)cc1 | 186 µM | 287 µM | 283 µM | 820 µM | > 100 µg/mL | 108 µM
– | COc1ccc(/C=C/COC(=O)/C=C/c2cc(OC)c(OC)c(OC)c2)cc1OC | 172 µM | > 100 µg/mL | 80 µM | > 100 µg/mL | 64 µM | 212 µM
– | COc1ccc(/C=C/C(=O)OC/C=C/c2ccc(OC)c(OC)c2)cc1 | > 100 µg/mL | > 100 µg/mL | 181 µM | > 100 µg/mL | 167 µM | > 100 µg/mL
– | COCOc1ccc(/C=C/C(=O)OC/C=C/c2ccc(OC)cc2)cc1 | > 100 µg/mL | > 100 µg/mL | 226 µM | > 100 µg/mL | 46 µM | > 100 µg/mL
97 µM | O=C(/C=C/c1ccc(O)c(O)c1)OC/C=C/c1ccccc1 | 71 µM | 214 µM | 123 µM | 54 µM | 171 µM | 91 µM
– | COc1ccc(/C=C/COC(=O)/C=C/c2ccc(O)cc2)cc1 | 72 µM | 40 µM | 88 µM | 143 µM | 95 µM | 193 µM
680 µM | C[C@H]1O[C@H](O[C@H]2[C@H](O)[C@@H](O)[C@@H](O[C@H]3[C@H](O)[C@@H](O)C(O)O[C@@H]3CO)O[C@@H]2CO)[C@H](O)[C@@H](O)[C@@H]1N[C@H]1C=C(CO)[C@@H](O)[C@H](O)[C@H]1O (stereo partly drawn) [ACARBOSE] | – | – | – | – | – | –
– | COc1ccc(CCCOC(=O)CCc2cc(OC)c(OC)c(OC)c2)cc1OC | > 100 µg/mL | > 100 µg/mL | 104 µM | 124 µM | > 100 µg/mL | > 100 µg/mL
– | COc1ccc(/C=C/COC(=O)/C=C/c2ccc(OC)c(OC)c2)cc1OC | 181 µM | > 100 µg/mL | 92 µM | 133 µM | 86.7 µM | 136 µM
65 µM | O=C(/C=C/c1ccc(O)cc1)OC/C=C/c1ccccc1 | 120 µM | 162 µM | 143 µM | > 100 µg/mL | 160 µM | > 100 µg/mL
73 µM | O=C(CCc1ccc(O)c(O)c1)OCCCc1ccccc1 | 138 µM | 235 µM | 189 µM | 125 µM | 171 µM | > 100 µg/mL

Reference: ChEMBL document CHEMBL1158697, “Synthesis and biological evaluation of a natural ester sintenin and its synthetic analogues” (J Nat Prod, 2005)
